Tested on: Fibroblast
Experiment: Multiplex assay against human fibroblast
Format: toxicity, cell-based
Method in brief: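 Phenotypes for tubulin, mitochondrial mass and membrane permeability are expressed as per cents of healthy-nucleus cells. Cells were stained live at seeding with Hoechst33342, BioTracker Green Microtubule Cytoskeleton Dye, MitoTracker Red and Annexin V Alexa Fluor 680, then imaged after compound addition on a CQ1 microscope at 37°C and 5% CO2. Machine-learning gating in CellPathfinder separated Hoechst high-intensity objects from normal cells, divided normal cells by nuclear state (healthy, pyknosed, fragmented) and divided pyknosed cells into mitotic or apoptotic.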

[1] = 12 h, 1 µM, compound concentration 1 uM, replicate 1
[2] = 12 h, 1 µM, compound concentration 1 uM, replicate 2
[3] = 12 h, 10 µM, compound concentration 10 uM, replicate 1
[4] = 12 h, 10 µM, compound concentration 10 uM, replicate 2
[5] = 24 h, 1 µM, compound concentration 1 uM, replicate 1
[6] = 24 h, 1 µM, compound concentration 1 uM, replicate 2
[7] = 24 h, 10 µM, compound concentration 10 uM, replicate 1
[8] = 24 h, 10 µM, compound concentration 10 uM, replicate 2
[9] = 48 h, 1 µM, compound concentration 1 uM, replicate 1
[10] = 48 h, 1 µM, compound concentration 1 uM, replicate 2
[11] = 48 h, 10 µM, compound concentration 10 uM, replicate 1
[12] = 48 h, 10 µM, compound concentration 10 uM, replicate 2

CC(C)(C)NC[C@H](O)COc1nsnc1N1CCOCC1 [TIMOLOL]
Population Apoptotic (%) [1]: 71% | Population Fragmented Nuclei (%) [1]: 22% | Population Healthy Nuclei (%) [1]: 51% | Population Hoechst High Intensity Objects (%) [1]: 14% | Population Membrane Permeable-Phenotype (%) [1]: 14% | Population Mitochondria Different-Phenotype (%) [1]: 1% | Population Mitotic Cells (%) [1]: 28% | Population Normal (%) [1]: 85% | Population Pyknosed Nuclei (%) [1]: 25% | Population Tubulin-Different-Phenotype (%) [1]: 25% | Population Apoptotic (%) [2]: 100% | Population Fragmented Nuclei (%) [2]: 5% | Population Healthy Nuclei (%) [2]: 88% | Population Hoechst High Intensity Objects (%) [2]: 8% | Population Membrane Permeable-Phenotype (%) [2]: 8% | Population Mitochondria Different-Phenotype (%) [2]: 11% | Population Mitotic Cells (%) [2]: 0% | Population Normal (%) [2]: 92% | Population Pyknosed Nuclei (%) [2]: 5% | Population Tubulin-Different-Phenotype (%) [2]: 18% | Population Apoptotic (%) [3]: 60% | Population Fragmented Nuclei (%) [3]: 28% | Population Healthy Nuclei (%) [3]: 40% | Population Hoechst High Intensity Objects (%) [3]: 14% | Population Membrane Permeable-Phenotype (%) [3]: 33% | Population Mitochondria Different-Phenotype (%) [3]: 0% | Population Mitotic Cells (%) [3]: 39% | Population Normal (%) [3]: 85% | Population Pyknosed Nuclei (%) [3]: 31% | Population Tubulin-Different-Phenotype (%) [3]: 47% | Total Cell Count [3]: 105 | Population Apoptotic (%) [4]: 33% | Population Fragmented Nuclei (%) [4]: 8% | Population Healthy Nuclei (%) [4]: 79% | Population Hoechst High Intensity Objects (%) [4]: 3% | Population Membrane Permeable-Phenotype (%) [4]: 4% | Population Mitochondria Different-Phenotype (%) [4]: 7% | Population Mitotic Cells (%) [4]: 66% | Population Normal (%) [4]: 96% | Population Pyknosed Nuclei (%) [4]: 11% | Population Tubulin-Different-Phenotype (%) [4]: 4% | Population Apoptotic (%) [5]: 60% | Population Fragmented Nuclei (%) [5]: 19% | Population Healthy Nuclei (%) [5]: 53% | Population Hoechst High Intensity Objects (%) [5]: 12% | Population Membrane Permeable-Phenotype (%) [5]: 26% | Population Mitochondria Different-Phenotype (%) [5]: 0% | Population Mitotic Cells (%) [5]: 39% | Population Normal (%) [5]: 87% | Population Pyknosed Nuclei (%) [5]: 27% | Population Tubulin-Different-Phenotype (%) [5]: 30% | Population Apoptotic (%) [6]: 50% | Population Fragmented Nuclei (%) [6]: 11% | Population Healthy Nuclei (%) [6]: 81% | Population Hoechst High Intensity Objects (%) [6]: 5% | Population Membrane Permeable-Phenotype (%) [6]: 2% | Population Mitochondria Different-Phenotype (%) [6]: 18% | Population Mitotic Cells (%) [6]: 50% | Population Normal (%) [6]: 94% | Population Pyknosed Nuclei (%) [6]: 6% | Population Tubulin-Different-Phenotype (%) [6]: 21% | Population Apoptotic (%) [7]: 65% | Population Fragmented Nuclei (%) [7]: 22% | Population Healthy Nuclei (%) [7]: 49% | Population Hoechst High Intensity Objects (%) [7]: 16% | Population Membrane Permeable-Phenotype (%) [7]: 58% | Population Mitochondria Different-Phenotype (%) [7]: 2% | Population Mitotic Cells (%) [7]: 34% | Population Normal (%) [7]: 83% | Population Pyknosed Nuclei (%) [7]: 27% | Population Tubulin-Different-Phenotype (%) [7]: 58% | Total Cell Count [7]: 99 | Population Apoptotic (%) [8]: 41% | Population Fragmented Nuclei (%) [8]: 7% | Population Healthy Nuclei (%) [8]: 81% | Population Hoechst High Intensity Objects (%) [8]: 2% | Population Membrane Permeable-Phenotype (%) [8]: 3% | Population Mitochondria Different-Phenotype (%) [8]: 5% | Population Mitotic Cells (%) [8]: 58% | Population Normal (%) [8]: 97% | Population Pyknosed Nuclei (%) [8]: 11% | Population Tubulin-Different-Phenotype (%) [8]: 4% | Population Apoptotic (%) [9]: 64% | Population Fragmented Nuclei (%) [9]: 29% | Population Healthy Nuclei (%) [9]: 53% | Population Hoechst High Intensity Objects (%) [9]: 10% | Population Membrane Permeable-Phenotype (%) [9]: 22% | Population Mitochondria Different-Phenotype (%) [9]: 2% | Population Mitotic Cells (%) [9]: 35% | Population Normal (%) [9]: 89% | Population Pyknosed Nuclei (%) [9]: 16% | Population Tubulin-Different-Phenotype (%) [9]: 34% | Population Apoptotic (%) [10]: 33% | Population Fragmented Nuclei (%) [10]: 12% | Population Healthy Nuclei (%) [10]: 84% | Population Hoechst High Intensity Objects (%) [10]: 15% | Population Membrane Permeable-Phenotype (%) [10]: 14% | Population Mitochondria Different-Phenotype (%) [10]: 1% | Population Mitotic Cells (%) [10]: 66% | Population Normal (%) [10]: 84% | Population Pyknosed Nuclei (%) [10]: 3% | Population Tubulin-Different-Phenotype (%) [10]: 23% | Total Cell Count [10]: 106 | Population Apoptotic (%) [11]: 47% | Population Fragmented Nuclei (%) [11]: 34% | Population Healthy Nuclei (%) [11]: 45% | Population Hoechst High Intensity Objects (%) [11]: 16% | Population Membrane Permeable-Phenotype (%) [11]: 51% | Population Mitochondria Different-Phenotype (%) [11]: 0% | Population Mitotic Cells (%) [11]: 52% | Population Normal (%) [11]: 83% | Population Pyknosed Nuclei (%) [11]: 19% | Population Tubulin-Different-Phenotype (%) [11]: 42% | Total Cell Count [11]: 118 | Population Apoptotic (%) [12]: 33% | Population Fragmented Nuclei (%) [12]: 16% | Population Healthy Nuclei (%) [12]: 77% | Population Hoechst High Intensity Objects (%) [12]: 9% | Population Membrane Permeable-Phenotype (%) [12]: 8% | Population Mitochondria Different-Phenotype (%) [12]: 2% | Population Mitotic Cells (%) [12]: 66% | Population Normal (%) [12]: 90% | Population Pyknosed Nuclei (%) [12]: 5% | Population Tubulin-Different-Phenotype (%) [12]: 29%

Cc1ccccc1C(c1ccccc1C)N1C2CCC1CC(O)(c1ccccc1)C2 (stereo not drawn)
Population Apoptotic (%) [1]: 68% | Population Fragmented Nuclei (%) [1]: 14% | Population Healthy Nuclei (%) [1]: 40% | Population Mitotic Cells (%) [1]: 31% | Population Normal (%) [1]: 84% | Population Pyknosed Nuclei (%) [1]: 44% | Total Cell Count [1]: 127 | Population Apoptotic (%) [2]: 50% | Population Fragmented Nuclei (%) [2]: 9% | Population Healthy Nuclei (%) [2]: 81% | Population Hoechst High Intensity Objects (%) [2]: 9% | Population Mitotic Cells (%) [2]: 50% | Population Normal (%) [2]: 90% | Population Pyknosed Nuclei (%) [2]: 9% | Total Cell Count [2]: 80 | Population Apoptotic (%) [3]: 63% | Population Fragmented Nuclei (%) [3]: 23% | Population Healthy Nuclei (%) [3]: 44% | Population Mitotic Cells (%) [3]: 36% | Population Normal (%) [3]: 85% | Population Pyknosed Nuclei (%) [3]: 32% | Total Cell Count [3]: 161 | Population Apoptotic (%) [4]: 40% | Population Healthy Nuclei (%) [4]: 81% | Population Mitotic Cells (%) [4]: 60% | Population Normal (%) [4]: 86% | Total Cell Count [4]: 71 | Population Apoptotic (%) [5]: 62% | Population Healthy Nuclei (%) [5]: 55% | Population Hoechst High Intensity Objects (%) [5]: 20% | Population Mitotic Cells (%) [5]: 37% | Population Normal (%) [5]: 79% | Population Pyknosed Nuclei (%) [5]: 28% | Total Cell Count [5]: 107 | Population Fragmented Nuclei (%) [6]: 9% | Population Healthy Nuclei (%) [6]: 77% | Population Hoechst High Intensity Objects (%) [6]: 4% | Population Mitotic Cells (%) [6]: 80% | Population Normal (%) [6]: 95% | Total Cell Count [6]: 89 | Population Apoptotic (%) [7]: 47% | Population Fragmented Nuclei (%) [7]: 23% | Population Healthy Nuclei (%) [7]: 47% | Population Hoechst High Intensity Objects (%) [7]: 8% | Population Mitotic Cells (%) [7]: 52% | Population Normal (%) [7]: 91% | Population Pyknosed Nuclei (%) [7]: 28% | Total Cell Count [7]: 159 | Population Apoptotic (%) [8]: 50% | Population Fragmented Nuclei (%) [8]: 20% | Population Healthy Nuclei (%) [8]: 65% | Population Mitotic Cells (%) [8]: 50% | Population Normal (%) [8]: 93% | Total Cell Count [8]: 85 | Population Apoptotic (%) [9]: 61% | Population Fragmented Nuclei (%) [9]: 30% | Population Healthy Nuclei (%) [9]: 51% | Population Hoechst High Intensity Objects (%) [9]: 16% | Population Mitotic Cells (%) [9]: 38% | Population Normal (%) [9]: 83% | Total Cell Count [9]: 121 | Population Apoptotic (%) [10]: 0% | Population Fragmented Nuclei (%) [10]: 60% | Population Healthy Nuclei (%) [10]: 40% | Population Hoechst High Intensity Objects (%) [10]: 0% | Population Mitotic Cells (%) [10]: 0% | Population Normal (%) [10]: 100% | Population Pyknosed Nuclei (%) [10]: 0% | Total Cell Count [10]: 5 | Population Apoptotic (%) [11]: 40% | Population Fragmented Nuclei (%) [11]: 30% | Population Healthy Nuclei (%) [11]: 59% | Population Mitotic Cells (%) [11]: 60% | Population Normal (%) [11]: 92% | Population Pyknosed Nuclei (%) [11]: 9% | Total Cell Count [11]: 170 | Population Apoptotic (%) [12]: 100% | Population Fragmented Nuclei (%) [12]: 35% | Population Healthy Nuclei (%) [12]: 62% | Population Hoechst High Intensity Objects (%) [12]: 4% | Population Mitotic Cells (%) [12]: 0% | Population Normal (%) [12]: 95% | Population Pyknosed Nuclei (%) [12]: 1% | Total Cell Count [12]: 118
